Experimental data reported in ChEMBL document CHEMBL1140517, “Synthesis, antifungal and antimycobacterial activities of new bis-imidazole derivatives, and prediction of their binding to P450(14DM) by molecular docking and MM/PBSA method” (2007).
Converted amounts (≈) assume the structure as drawn.

How the values were obtained:
Assay type in all cases: functional
[1] = test system: Candida albicans; assay: Antimicrobial activity against Candida albicans 3038 after 24 hrs
Outline: (§1)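 Broth MIC against clinical Candida isolates (C. albicans 3038 and C. glabrata 123). Compounds were taken from 4 mg/mL DMSO stock solutions (stock, not final concentration). Miconazole and amphotericin B served as reference compounds. Each MIC was determined twice in duplicate experiments and read after 24 h and 48 h of incubation.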

[2] = test system: Candida albicans; assay: Antimicrobial activity against Candida albicans 3038 after 48 hrs; outline: as §1
[3] = test system: Nakaseomyces glabratus; assay: Antimicrobial activity against Candida glabrata 123 after 24 hrs; outline: as §1
[4] = test system: Nakaseomyces glabratus; assay: Antimicrobial activity against Candida glabrata 123 after 48 hrs; outline: as §1
[5] = test system: Mycobacterium tuberculosis; assay: Antimicrobial activity against Mycobacterium tuberculosis H37Rv after 24 hrs
[6] = test system: Mycobacterium tuberculosis; assay: Antimicrobial activity against Mycobacterium tuberculosis H37Rv assessed per disk after 24 hrs

Row | SMILES | MIC [1] [µg/mL] | MIC [2] [µg/mL] | MIC [3] [µg/mL] | MIC [4] [µg/mL] | MIC [5] [µg/mL] | MIC [6] [mg]
1 | COc1ccc(C(=O)C(Cn2ccnc2)Cn2ccnc2)cc1 | 64 (≈ 206 µM) | 128 (≈ 412 µM) | 128 (≈ 412 µM) | 128 (≈ 412 µM) | 16 (≈ 51.6 µM) | 
2 | O=C(c1ccc(Cl)cc1)C(Cn1ccnc1)Cn1ccnc1 | 16 (≈ 50.8 µM) | 32 (≈ 102 µM) | 32 (≈ 102 µM) | 64 (≈ 203 µM) | 16 (≈ 50.8 µM) | 
3 | O=C(c1ccccc1)C(Cn1ccnc1)Cn1ccnc1 | 64 (≈ 228 µM) | 64 (≈ 228 µM) | 128 (≈ 457 µM) | 128 (≈ 457 µM) | 16 (≈ 57.1 µM) | 
4 | C[C@@H]1[C@H](O)[C@@H](C)/C=C/C=C/C=C/C=C/C=C/C=C/C=C/[C@H](O[C@@H]2O[C@H](C)[C@@H](O)[C@H](N)[C@@H]2O)C[C@@H]2O[C@](O)(C[C@@H](O)C[C@@H](O)[C@H](O)CC[C@@H](O)C[C@@H](O)CC(=O)O[C@H]1C)C[C@H](O)[C@H]2C(=O)O [AMPHOTERICIN B] | 1 (≈ 1.08 µM) | 2 (≈ 2.16 µM) | 0.5 (≈ 0.541 µM) | 2 (≈ 2.16 µM) |  | 
5 | O=C(c1ccc([N+](=O)[O-])cc1)C(Cn1ccnc1)Cn1ccnc1 | 128 (≈ 393 µM) | > 128 | 128 (≈ 393 µM) | > 128 | 64 (≈ 197 µM) | 
6 | Cc1ccc(C(=O)C(Cn2ccnc2)Cn2ccnc2)cc1 | 64 (≈ 217 µM) | 128 (≈ 435 µM) | 128 (≈ 435 µM) | 128 (≈ 435 µM) | 8 (≈ 27.2 µM) | 
7 | O=C(c1ccc(Cl)s1)C(Cn1ccnc1)Cn1ccnc1 | 64 (≈ 199 µM) | 64 (≈ 199 µM) | 64 (≈ 199 µM) | 128 (≈ 399 µM) | 16 (≈ 49.9 µM) | 
8 | O=C(c1ccc(Br)cc1)C(Cn1ccnc1)Cn1ccnc1 | 16 (≈ 44.5 µM) | 32 (≈ 89.1 µM) | 32 (≈ 89.1 µM) | 64 (≈ 178 µM) | 16 (≈ 44.5 µM) | 
9 | COc1ccc(C(O)C(Cn2ccnc2)Cn2ccnc2)cc1 (stereo not drawn) | 128 (≈ 410 µM) | > 128 | 128 (≈ 410 µM) | > 128 | 64 (≈ 205 µM) | 
10 | O=C(c1ccc(-c2ccccc2)cc1)C(Cn1ccnc1)Cn1ccnc1 | 2 (≈ 5.61 µM) | 4 (≈ 11.2 µM) | 4 (≈ 11.2 µM) | 8 (≈ 22.4 µM) | 8 (≈ 22.4 µM) | 
11 | O=C(c1cccs1)C(Cn1ccnc1)Cn1ccnc1 | 128 (≈ 447 µM) | 128 (≈ 447 µM) | 128 (≈ 447 µM) | 128 (≈ 447 µM) | 16 (≈ 55.9 µM) | 
12 | O=C(c1ccc(F)cc1)C(Cn1ccnc1)Cn1ccnc1 | 64 (≈ 215 µM) | 128 (≈ 429 µM) | 128 (≈ 429 µM) | 128 (≈ 429 µM) | 16 (≈ 53.6 µM) | 
13 | Clc1ccc(COC(Cn2ccnc2)c2ccc(Cl)cc2Cl)c(Cl)c1 (stereo not drawn) [MICONAZOLE] | 2.5 (≈ 6.01 µM) | 5 (≈ 12 µM) | 1.25 (≈ 3 µM) | 2.5 (≈ 6.01 µM) |  | 
14 | CO[C@H]1/C=C/O[C@@]2(C)Oc3c(C)c(O)c4c(O)c(c(/C=N/N5CCN(C)CC5)c(O)c4c3C2=O)NC(=O)/C(C)=C\C=C\[C@H](C)[C@H](O)[C@@H](C)[C@@H](O)[C@@H](C)[C@H](OC(C)=O)[C@@H]1C [RIFAMPIN] |  |  |  |  |  | 1
15 | OC(c1ccc(Br)cc1)C(Cn1ccnc1)Cn1ccnc1 (stereo not drawn) | 128 (≈ 354 µM) | > 128 | 128 (≈ 354 µM) |  | 8 (≈ 22.1 µM) | 
16 | O=C(c1ccc(Br)s1)C(Cn1ccnc1)Cn1ccnc1 | 64 (≈ 175 µM) | 64 (≈ 175 µM) | 64 (≈ 175 µM) | 128 (≈ 350 µM) | 16 (≈ 43.8 µM) | 
